From ChEMBL document CHEMBL4689842, “EUbOPEN Chemogenomics Library wave 1” (2021)
Several values for one entry are separate records, joined by “and”; a condition that tells them apart may be missing. Equal entries are not always repeated.

Tested on: U2OS
Assay: Multiplex assay against U2OS
Type: toxicity, cell-based
Conditions: human
In short: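 Cells were classed with CellPathfinder machine-learning gating, first as Hoechst high-intensity objects or normal cells, then (normal cells) as healthy, pyknosed or fragmented nuclei, and finally (pyknosed cells) as mitotic or apoptotic. Staining of live cells at seeding used Hoechst33342, BioTracker Green Microtubule Cytoskeleton Dye, MitoTracker Red and Annexin V Alexa Fluor 680, with imaging on a CQ1 microscope at 37°C and 5% CO2 after compound addition. Tubulin, mitochondrial-mass and membrane-permeability phenotypes are per cents of healthy-nucleus cells.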

[1] = 12 h, 1 µM, compound concentration 1 uM, replicate 1
[2] = 12 h, 1 µM, compound concentration 1 uM, replicate 2
[3] = 12 h, 10 µM, compound concentration 10 uM, replicate 1
[4] = 12 h, 10 µM, compound concentration 10 uM, replicate 2
[5] = 24 h, 1 µM, compound concentration 1 uM, replicate 1
[6] = 24 h, 1 µM, compound concentration 1 uM, replicate 2
[7] = 24 h, 10 µM, compound concentration 10 uM, replicate 1
[8] = 24 h, 10 µM, compound concentration 10 uM, replicate 2
[9] = 48 h, 1 µM, compound concentration 1 uM, replicate 1
[10] = 48 h, 1 µM, compound concentration 1 uM, replicate 2
[11] = 48 h, 10 µM, compound concentration 10 uM, replicate 1
[12] = 48 h, 10 µM, compound concentration 10 uM, replicate 2

## CC(C)NC(=O)N1CC[C@H](NC2=Nc3cc(F)ccc3N(CC(F)F)c3ccc(Cl)cc32)C1
[1]
  Population Apoptotic (%): 50%
  Population Fragmented Nuclei (%): 11%
  Population Healthy Nuclei (%): 75%
  Population Hoechst High Intensity Objects (%): 7%
  Population Membrane Permeable-Phenotype (%): 7%
  Population Mitochondria Different-Phenotype (%): 8%
  Population Mitotic Cells (%): 50%
  Population Normal (%): 92%
  Population Pyknosed Nuclei (%): 13%
  Population Tubulin-Different-Phenotype (%): 19%
  Total Cell Count: 469
[2]
  Population Apoptotic (%): 33%
  Population Fragmented Nuclei (%): 5%
  Population Healthy Nuclei (%): 89%
  Population Hoechst High Intensity Objects (%): 9%
  Population Membrane Permeable-Phenotype (%): 4%
  Population Mitochondria Different-Phenotype (%): 18%
  Population Mitotic Cells (%): 66%
  Population Normal (%): 90%
  Population Pyknosed Nuclei (%): 5%
  Population Tubulin-Different-Phenotype (%): 14%
  Total Cell Count: 293
[3]
  Population Apoptotic (%): 47%
  Population Fragmented Nuclei (%): 11%
  Population Healthy Nuclei (%): 72%
  Population Hoechst High Intensity Objects (%): 11%
  Population Membrane Permeable-Phenotype (%): 4%
  Population Mitochondria Different-Phenotype (%): 52%
  Population Mitotic Cells (%): 52%
  Population Normal (%): 88%
  Population Pyknosed Nuclei (%): 15%
  Population Tubulin-Different-Phenotype (%): 89%
  Total Cell Count: 96
[4]
  Population Apoptotic (%): 0%
  Population Fragmented Nuclei (%): 6%
  Population Healthy Nuclei (%): 81%
  Population Hoechst High Intensity Objects (%): 13%
  Population Membrane Permeable-Phenotype (%): 13%
  Population Mitochondria Different-Phenotype (%): 63%
  Population Mitotic Cells (%): 100%
  Population Normal (%): 86%
  Population Pyknosed Nuclei (%): 11%
  Population Tubulin-Different-Phenotype (%): 58%
  Total Cell Count: 62
[5]
  Population Apoptotic (%): 53%
  Population Fragmented Nuclei (%): 9%
  Population Healthy Nuclei (%): 78%
  Population Hoechst High Intensity Objects (%): 6%
  Population Membrane Permeable-Phenotype (%): 10%
  Population Mitochondria Different-Phenotype (%): 28%
  Population Mitotic Cells (%): 46%
  Population Normal (%): 93%
  Population Pyknosed Nuclei (%): 12%
  Population Tubulin-Different-Phenotype (%): 21%
  Total Cell Count: 453
[6]
  Population Apoptotic (%): 50%
  Population Fragmented Nuclei (%): 5%
  Population Healthy Nuclei (%): 88%
  Population Membrane Permeable-Phenotype (%): 6%
  Population Mitochondria Different-Phenotype (%): 19%
  Population Mitotic Cells (%): 50%
  Population Pyknosed Nuclei (%): 5%
  Population Tubulin-Different-Phenotype (%): 9%
  Total Cell Count: 281
[7]
  Population Apoptotic (%): 56%
  Population Fragmented Nuclei (%): 14%
  Population Healthy Nuclei (%): 61%
  Population Hoechst High Intensity Objects (%): 6%
  Population Membrane Permeable-Phenotype (%): 15%
  Population Mitochondria Different-Phenotype (%): 61%
  Population Mitotic Cells (%): 43%
  Population Normal (%): 93%
  Population Pyknosed Nuclei (%): 23%
  Population Tubulin-Different-Phenotype (%): 79%
  Total Cell Count: 112
[8]
  Population Apoptotic (%): 83%
  Population Fragmented Nuclei (%): 13%
  Population Healthy Nuclei (%): 73%
  Population Hoechst High Intensity Objects (%): 10%
  Population Membrane Permeable-Phenotype (%): 6%
  Population Mitochondria Different-Phenotype (%): 57%
  Population Mitotic Cells (%): 16%
  Population Normal (%): 90%
  Population Pyknosed Nuclei (%): 13%
  Population Tubulin-Different-Phenotype (%): 51%
  Total Cell Count: 75
[9]
  Population Apoptotic (%): 52%
  Population Fragmented Nuclei (%): 10%
  Population Healthy Nuclei (%): 77%
  Population Membrane Permeable-Phenotype (%): 3%
  Population Mitochondria Different-Phenotype (%): 23%
  Population Mitotic Cells (%): 47%
  Population Pyknosed Nuclei (%): 11%
  Population Tubulin-Different-Phenotype (%): 23%
  Total Cell Count: 499
[10]
  Population Apoptotic (%): 25%
  Population Fragmented Nuclei (%): 4%
  Population Healthy Nuclei (%): 87%
  Population Hoechst High Intensity Objects (%): 6%
  Population Membrane Permeable-Phenotype (%): 10%
  Population Mitochondria Different-Phenotype (%): 26%
  Population Mitotic Cells (%): 75%
  Population Normal (%): 93%
  Population Pyknosed Nuclei (%): 7%
  Population Tubulin-Different-Phenotype (%): 22%
  Total Cell Count: 259
[11]
  Population Apoptotic (%): 82%
  Population Fragmented Nuclei (%): 23%
  Population Healthy Nuclei (%): 47%
  Population Hoechst High Intensity Objects (%): 6%
  Population Membrane Permeable-Phenotype (%): 20%
  Population Mitochondria Different-Phenotype (%): 44%
  Population Mitotic Cells (%): 17%
  Population Normal (%): 93%
  Population Pyknosed Nuclei (%): 29%
  Population Tubulin-Different-Phenotype (%): 76%
  Total Cell Count: 160
[12]
  Population Apoptotic (%): 69%
  Population Fragmented Nuclei (%): 13%
  Population Healthy Nuclei (%): 60%
  Population Hoechst High Intensity Objects (%): 13%
  Population Membrane Permeable-Phenotype (%): 41%
  Population Mitochondria Different-Phenotype (%): 61%
  Population Mitotic Cells (%): 30%
  Population Normal (%): 86%
  Population Pyknosed Nuclei (%): 25%
  Population Tubulin-Different-Phenotype (%): 58%
  Total Cell Count: 115

## CCOC(=O)Nc1cc(-c2ccc(C)c(NS(C)(=O)=O)c2)nn2c(C)nnc12
[1]
  Population Apoptotic (%): 83%
  Population Fragmented Nuclei (%): 7%
  Population Healthy Nuclei (%): 89%
  Population Hoechst High Intensity Objects (%): 2%
  Population Membrane Permeable-Phenotype (%): 9%
  Population Mitochondria Different-Phenotype (%): 27%
  Population Mitotic Cells (%): 16%
  Population Normal (%): 97%
  Population Pyknosed Nuclei (%): 3%
  Population Tubulin-Different-Phenotype (%): 26%
  Total Cell Count: 184
[2]
  Population Apoptotic (%): 100%
  Population Fragmented Nuclei (%): 11%
  Population Healthy Nuclei (%): 88%
  Population Hoechst High Intensity Objects (%): 11%
  Population Membrane Permeable-Phenotype (%): 7%
  Population Mitochondria Different-Phenotype (%): 31%
  Population Mitotic Cells (%): 0%
  Population Normal (%): 88%
  Population Pyknosed Nuclei (%): 0%
  Population Tubulin-Different-Phenotype (%): 47%
  Total Cell Count: 152
[3]
  Population Apoptotic (%): 36% and 50%
  Population Fragmented Nuclei (%): 7% and 3%
  Population Healthy Nuclei (%): 85% and 87%
  Population Hoechst High Intensity Objects (%): 4% and 3%
  Population Membrane Permeable-Phenotype (%): 2% and 7%
  Population Mitotic Cells (%): 63% and 50%
  Population Normal (%): 95% and 96%
  Population Pyknosed Nuclei (%): 7% and 8%
  Total Cell Count: 284 and 216
[4]
  Population Fragmented Nuclei (%): 8% and 6%
  Population Healthy Nuclei (%): 86% and 89%
  Population Hoechst High Intensity Objects (%): 2% and 10%
  Population Membrane Permeable-Phenotype (%): 0% and 6%
  Population Mitochondria Different-Phenotype (%): 11% and 29%
  Population Mitotic Cells (%): 60% and 100%
  Population Normal (%): 97% and 89%
  Population Pyknosed Nuclei (%): 5% and 3%
  Population Tubulin-Different-Phenotype (%): 89% and 30%
  Total Cell Count: 101 and 206
[5]
  Population Apoptotic (%): 22%
  Population Fragmented Nuclei (%): 7%
  Population Healthy Nuclei (%): 88%
  Population Hoechst High Intensity Objects (%): 2%
  Population Mitochondria Different-Phenotype (%): 32%
  Population Mitotic Cells (%): 77%
  Population Normal (%): 97%
  Population Pyknosed Nuclei (%): 3%
  Population Tubulin-Different-Phenotype (%): 32%
  Total Cell Count: 257
[6]
  Population Apoptotic (%): 20%
  Population Fragmented Nuclei (%): 9%
  Population Healthy Nuclei (%): 84%
  Population Hoechst High Intensity Objects (%): 7%
  Population Membrane Permeable-Phenotype (%): 4%
  Population Mitochondria Different-Phenotype (%): 34%
  Population Mitotic Cells (%): 80%
  Population Normal (%): 92%
  Population Pyknosed Nuclei (%): 5%
  Population Tubulin-Different-Phenotype (%): 59%
  Total Cell Count: 195
[7]
  Population Fragmented Nuclei (%): 5%
  Population Healthy Nuclei (%): 87% and 93%
  Population Hoechst High Intensity Objects (%): 3% and 1%
  Population Membrane Permeable-Phenotype (%): 1% and 4%
  Population Mitochondria Different-Phenotype (%): 11% and 18%
  Population Mitotic Cells (%): 88% and 33%
  Population Normal (%): 96% and 98%
  Population Pyknosed Nuclei (%): 7% and 3%
  Total Cell Count: 378 and 305
[8]
  Population Apoptotic (%): 28% and 53%
  Population Fragmented Nuclei (%): 3% and 7%
  Population Healthy Nuclei (%): 90% and 86%
  Population Hoechst High Intensity Objects (%): 2% and 9%
  Population Membrane Permeable-Phenotype (%): 0% and 5%
  Population Mitochondria Different-Phenotype (%): 16% and 30%
  Population Mitotic Cells (%): 71% and 46%
  Population Normal (%): 97% and 90%
  Population Pyknosed Nuclei (%): 5% and 6%
  Population Tubulin-Different-Phenotype (%): 96% and 35%
  Total Cell Count: 137 and 273
[11]
  Population Apoptotic (%): 36%
  Population Fragmented Nuclei (%): 5%
  Population Healthy Nuclei (%): 91%
  Population Hoechst High Intensity Objects (%): 1%
  Population Mitochondria Different-Phenotype (%): 10%
  Population Mitotic Cells (%): 63%
  Population Normal (%): 98%
  Population Pyknosed Nuclei (%): 3%
  Population Tubulin-Different-Phenotype (%): 98%
  Total Cell Count: 662
[12]
  Population Apoptotic (%): 17%
  Population Fragmented Nuclei (%): 2%
  Population Healthy Nuclei (%): 90%
  Population Hoechst High Intensity Objects (%): 2%
  Population Membrane Permeable-Phenotype (%): 0%
  Population Mitochondria Different-Phenotype (%): 12%
  Population Mitotic Cells (%): 82%
  Population Normal (%): 97%
  Population Pyknosed Nuclei (%): 6%
  Population Tubulin-Different-Phenotype (%): 91%
  Total Cell Count: 261
